We go through 31 compounds from ChEMBL document CHEMBL1795212, “Synthesis and in vitro antimalarial activity of tetraoxane-amine/amide conjugates” (Eur J Med Chem, 2011).

The nature of data set [1]: Selectivity index, IC50 for african green monkey Vero cells to IC50 for Plasmodium falciparum D6. Type of data set: functional. Put shortly: (§1)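 Selectivity index is the cytotoxicity IC50 in Vero cells divided by the antimalarial IC50 against the stated P. falciparum clone (D6 or W2).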
For data set [2], the system named is Plasmodium falciparum. Put plainly: Antimalarial activity against Plasmodium falciparum D6 assessed as plasmodial LDH activity after 72 hrs. The conditions noted are these: Plasmodium falciparum, D6, 72 h; read-out: IC50. The format is functional, organism-based. Put shortly:
(§2)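 P. falciparum D6 (chloroquine-sensitive) and W2 (chloroquine-resistant) clones screened in vitro alongside Vero cytotoxicity, up to a highest concentration of 12.5; IC50 determined.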

Data set [3] relates to Plasmodium falciparum. Put plainly: Antimalarial activity against Plasmodium falciparum W2 assessed as plasmodial LDH activity after 72 hrs. The format is functional, organism-based. The conditions noted are these: Plasmodium falciparum, W2, 72 h; read-out: IC50. Put shortly: as §2
Data set [4] can be described thus: Selectivity index, IC50 for african green monkey Vero cells to IC50 for Plasmodium falciparum W2. The format is functional. Put shortly:
as §1

The subject of data set [5] is Vero. Put plainly: Cytotoxicity against african green monkey Vero cells at 12.5 uM. The format is cell-based. The conditions noted are these: chlorocebus sabaeus. Put shortly:
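Mammalian kidney Vero cells screened in vitro for cytotoxicity, in parallel with the antimalarial screen, up to a highest concentration of 12.5.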

The next data set concerns SK-MEL. Put plainly: Cytotoxicity against human SK-MEL cells up to 25 uM. The format is cell-based. Put shortly:
(§3)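 Cytotoxicity panel: four cancer lines (SK-MEL, KB, BT-549, SK-OV-3) and two non-cancer lines (Vero, LLC-PK11), tested up to a concentration of 25.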

A further data set relates to KB. Put plainly: Cytotoxicity against human KB cells up to 25 uM. The format is cell-based. Put shortly:
as §3

Another data set concerns BT-549. Put plainly: Cytotoxicity against human BT549 cells up to 25 uM. The format is cell-based. Put shortly:
as §3

The next data set has as its system SK-OV-3. Put plainly: Cytotoxicity against human SKOV3 cells up to 25 uM. The format is cell-based. Put shortly:
as §3

Data set [6] deals with Vero. Put plainly: Cytotoxicity against african green monkey Vero cells up to 25 uM. The format is cell-based. The conditions noted are these: chlorocebus sabaeus. Put shortly:
as §3

Data set [7] can be described thus: Cytotoxicity against pig LLC-PK11 cells up to 25 uM. The format is cell-based, Sus scrofa. Put shortly: as §3

`Cc1ccc(C2OOC(c3ccc(CNc4ccc(O)cc4)cc3)OO2)cc1` (stereo unspecified): the “Ratio IC50” value in data set [1] and in [4] was above 1.8 each time. The IC50 was 6.32 µM in the data set with Plasmodium falciparum [2] and 7.11 µM with Plasmodium falciparum [3]. The Activity result in the data set with Vero [5] is “Non-toxic”.
Consider `Cc1ccc(C2OOC(c3ccc(/C=N\c4cccnc4)cc3)OO2)cc1` (stereo unspecified), for which the “Ratio IC50” value in data set [1] is above 17.6; in [4] it was above 16.4. The IC50 in the data set on Plasmodium falciparum [2] came to 0.75 µM; in the data set with Plasmodium falciparum [3] it was 0.8 µM. The Activity entry (in the data set with SK-MEL; in the data set with KB; in the data set on BT-549; in the data set on SK-OV-3; in the data set on Vero [6]; in data set [7]) was “Non-toxic” in each case. For the same compound, the Activity entry in the data set on Vero [5] is recorded as “Non-toxic”.
With `Cc1ccc(C2OOC(c3ccc(CNc4c(C)cccc4C)cc3)OO2)cc1` (stereo unspecified), the entries for the “Ratio IC50” value in [1] and in data set [4] were above 8.2 and above 8.4, respectively. Further, the IC50 in the data set with Plasmodium falciparum [2] stood at 1.48 µM; in the data set on Plasmodium falciparum [3], 1.45 µM. For the same compound, the Activity entry in the data set with Vero [5] was “Non-toxic”.
For `CCc1ccc(NCc2ccc(C3OOC(c4ccc(C)cc4)OO3)cc2)cc1` (stereo unspecified), in that order: above 3.7, above 5.2, 3.32 µM, 2.35 µM and “Non-toxic”.
For `Cc1ccc(C2OOC(c3ccc(CNc4ccc(C(C)C)cc4)cc3)OO2)cc1` (stereo unspecified), in that order: above 4.9, above 3.7, 2.39 µM, 3.2 µM and “Non-toxic”.
For `CCCc1ccc(NCc2ccc(C3OOC(c4ccc(C)cc4)OO3)cc2)cc1` (stereo unspecified), in that order: above 2.3, above 2.8, 5.67 µM, 4.19 µM and “Non-toxic”.
In the case of `Cc1ccc(C2OOC(c3ccc(CNc4ccc(F)cc4)cc3)OO2)cc1` (stereo unspecified), the “Ratio IC50” value in data set [1] was above 6; in [4], above 5.3. The IC50 in the data set on Plasmodium falciparum [2] was found to be 2.09 µM; in the data set on Plasmodium falciparum [3] it was 2.35 µM. For the same compound, the Activity entry in the data set with Vero [5] is listed as “Non-toxic”.
For `Cc1ccc(C2OOC(c3ccc(CNc4cccc(F)c4)cc3)OO2)cc1` (stereo unspecified), in that order: above 5.1, above 6.8, 2.46 µM, 1.83 µM and “Non-toxic”.
For `Cc1ccc(C2OOC(c3ccc(CNc4ccccc4F)cc3)OO2)cc1` (stereo unspecified), in that order: above 6.6, above 6.8, 1.88 µM, 1.83 µM and “Non-toxic”.
On to `Cc1ccc(C2OOC(c3ccc(CNc4ccc(Cl)cc4)cc3)OO2)cc1` (stereo unspecified), for which the “Ratio IC50” value in data set [1] is above 6.8; in data set [4], above 7. Besides, the IC50 in the data set with Plasmodium falciparum [2] was 1.79 µM; in the data set with Plasmodium falciparum [3], 1.7 µM. Besides, the Activity entry in the data set with Vero [5] is on record as “Non-toxic”.
For `Cc1ccc(C2OOC(c3ccc(CNc4ccccc4Cl)cc3)OO2)cc1` (stereo unspecified), in that order: above 4.8, above 4.3, 2.51 µM, 2.76 µM and “Non-toxic”.
For `Cc1ccc(C2OOC(c3ccc(CNc4cc(Cl)c(Cl)cc4Cl)cc3)OO2)cc1` (stereo unspecified), in that order: above 1.2, above 1.6, 8.57 µM, 6.42 µM and “Non-toxic”.
With `Cc1ccc(C2OOC(c3ccc(CNc4ccc(Br)cc4)cc3)OO2)cc1` (stereo unspecified), the figures for the “Ratio IC50” value in [1] and in data set [4] were above 1.4 and above 2.2, respectively. The IC50 stood at 7.69 µM in the data set on Plasmodium falciparum [2] and 4.97 µM with Plasmodium falciparum [3]. Also, the Activity entry in the data set on Vero [5] is “Non-toxic”.
In the same order, the values of `COc1ccc(NCc2ccc(C3OOC(c4ccc(C)cc4)OO3)cc2)cc1` (stereo unspecified) are above 1.5, above 1.2, 8.13 µM, 10.2 µM and “Non-toxic”.
In the same order, the values of `COc1cc(NCc2ccc(C3OOC(c4ccc(C)cc4)OO3)cc2)cc(OC)c1` (stereo unspecified) are above 1.8, above 1.2, 6.37 µM, 9.2 µM and “Non-toxic”.
For `Cc1ccc(C2OOC(c3ccc(CNc4cccc(O)c4)cc3)OO2)cc1` (stereo unspecified), in that order: above 3.7, above 3.2, 3.42 µM, 3.95 µM and “Non-toxic”.
As for `Cc1ccc(C2OOC(c3ccc(CNc4ccc(N)cc4)cc3)OO2)cc1` (stereo unspecified), the “Ratio IC50” value is on record as above 2.4 in data set [1] and above 1.7 in data set [4]. The IC50 turned out to be 5.28 µM in the data set on Plasmodium falciparum [2] and 7.39 µM in the data set on Plasmodium falciparum [3]. Also, in the data set on Vero [5], the Activity result is listed as “Non-toxic”.
For `Cc1ccc(C2OOC(c3ccc(C(=O)O)cc3)OO2)cc1` (stereo unspecified), in that order: above 1.5, above 1.7, 10.6 µM, 9.26 µM and “Non-toxic”.
With `CCc1ccc(C2OOC(c3ccc(C(=O)NCCO)cc3)OO2)cc1` (stereo unspecified), the “Ratio IC50” value in [1] was above 2; in [4] it was above 1.8. Further, the values for the IC50 with Plasmodium falciparum [2] and in the data set with Plasmodium falciparum [3] were 6.67 µM and 7.51 µM, respectively. For the same compound, in the data set on Vero [5], the Activity result is “Non-toxic”.
In the same order, the values of `CCc1ccc(C2OOC(c3ccc(C(=O)NCCCO)cc3)OO2)cc1` (stereo unspecified) are above 2.6, above 2.6, 4.82 µM, 4.82 µM and “Non-toxic”.
Consider `CCc1ccc(C2OOC(c3ccc(C(=O)NCCCCCCO)cc3)OO2)cc1` (stereo unspecified), for which the “Ratio IC50” value was above 3.4 in data set [1] and above 2.4 in data set [4]. For the same compound, the IC50 with Plasmodium falciparum [2] amounted to 3.36 µM; in the data set on Plasmodium falciparum [3], 4.81 µM. The Activity result in the data set with Vero [5] was “Non-toxic”.
In the same order, the values of `CCCNC(=O)c1ccc(C2OOC(c3ccc(C)cc3)OO2)cc1` (stereo unspecified) are above 3.4, above 1, 8.73 µM, 13.9 µM and “Non-toxic”.
In the same order, the values of `CCCCNC(=O)c1ccc(C2OOC(c3ccc(CC)cc3)OO2)cc1` (stereo unspecified) are above 1.9, above 1.8, 6.73 µM, 6.99 µM and “Non-toxic”.
For `Cc1ccc(C2OOC(c3ccc(C(=O)NCCNc4ccnc5cc(Cl)ccc45)cc3)OO2)cc1` (stereo unspecified), the results for the “Ratio IC50” value in data set [1] and in data set [4] were above 8.5 and above 6.3, respectively. Moreover, the results for the IC50 in the data set with Plasmodium falciparum [2] and in the data set on Plasmodium falciparum [3] were 1.1 µM and 1.5 µM, respectively. Moreover, the Activity result in the data set on Vero [5] is reported as “Non-toxic”.
In the same order, the values of `Cc1ccc(C2OOC(c3ccc(C(=O)NCCCNc4ccnc5cc(Cl)ccc45)cc3)OO2)cc1` (stereo unspecified) are above 7.7, above 4.3, 1.19 µM, 2.11 µM and “Non-toxic”.
In the same order, the values of `CCc1ccc(C2OOC(c3ccc(C(=O)NCCCNc4ccnc5cc(Cl)ccc45)cc3)OO2)cc1` (stereo unspecified) are above 8.2, above 3.7, 1.08 µM, 2.43 µM and “Non-toxic”.
On to `Cc1ccc(C2OOC(c3ccc(C(=O)NCCc4ccccc4)cc3)OO2)cc1` (stereo unspecified), for which the “Ratio IC50” value is listed as above 4.3 in data set [1] and above 5.6 in data set [4]. Also, the IC50 stood at 2.71 µM with Plasmodium falciparum [2] and 2.09 µM in the data set on Plasmodium falciparum [3]. Further, the Activity result in the data set on Vero [5] is “Non-toxic”.
With `Cc1ccc(C2OOC(c3ccc(C(=O)N4CCN(c5ccccc5)CC4)cc3)OO2)cc1` (stereo unspecified), the results for the “Ratio IC50” value in [1] and in data set [4] were above 2.6 and above 1.5, respectively. In addition, the IC50 with Plasmodium falciparum [2] was determined as 4.03 µM; in the data set on Plasmodium falciparum [3], 7.16 µM. Further, the Activity result in the data set with Vero [5] is on record as “Non-toxic”.
In the same order, the values of `Cc1ccc(C2OOC(c3ccc(C(=O)NC4CCCCC4)cc3)OO2)cc1` (stereo unspecified) are above 2.8, above 4.3, 4.43 µM, 2.86 µM and “Non-toxic”.
`Cc1ccc(C2OOC(c3ccc(C(=O)NCCCCCCCN)cc3)OO2)cc1` (stereo unspecified): the “Ratio IC50” value is listed as above 2.2 in data set [1] and above 2.4 in [4]. Further, the IC50 was 5.13 µM in the data set with Plasmodium falciparum [2] and 4.66 µM in the data set with Plasmodium falciparum [3]. Further, the Activity result in the data set with Vero [5] is reported as “Non-toxic”.
In the same order, the values of `C[C@@H]1CC[C@H]2[C@@H](C)C(=O)O[C@@H]3O[C@@]4(C)CC[C@@H]1[C@]32OO4` [ARTEMISININ] are above 500, above 670, 0.03 µM, 0.025 µM and “Non-toxic”.

A word on the IC50: it is the concentration that gives 50% inhibition.
